Activity, viability and inhibition data for three molecules are collected here from ChEMBL document CHEMBL4402517, “Rational modification of Mannich base-type derivatives as novel antichagasic compounds: Synthesis, in vitro and in vivo evaluation” (Bioorg Med Chem, 2019).

In series [1] the test system is Trypanosoma cruzi. Nature of the series: Antitrypanosomal activity against Trypanosoma cruzi MHOM/Pe/2011/Arequipa;DTU 5 epimastigote assessed as effect on parasite glycolytic pathway by measuring decrease in succinate excretion at IC50 after 72 hrs by H NMR method relative to control. Type of series: functional. On the set-up: scale not given: the % may be the effect or the level left. In a few lines:
(§1)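 Cells were spun at 800 × g for 10 min and culture supernatants analysed by 1H NMR. Catabolite peaks were expressed as % variation versus untreated parasites.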

A short description of series [2]: Genotoxicity in Salmonella typhimurium TA1535 harboring pSK1002 assessed as survival at 0.5 mg/ml in absence of Sprague-Dawley rat liver S9 fraction metabolic activation by SOS/umu assay relative to control. The class given is toxicity. Conditions: salmonella enterica subsp. enterica serovar typhimurium, read-out: Survival. The essentials: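 Survival of S. typhimurium TA1535/pSK1002 exposed to a range of compound concentrations with or without S9 mix in 96-well format. Survival percentage measured as the cytotoxicity arm of the SOS/umu test. Concentrations with survival ≥80% are counted as non-cytotoxic.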

Series [3] can be described thus: Toxicity in BALB/c mouse infected with Trypanosoma cruzi MHOM/Pe/2011/Arequipa;DTU 5 bloodstream trypomastigote assessed as change in serum aspartate aminotransferase level in acute phase at 20 mg/kg/day, po administered for 5 consecutive days starting from day 8 post infection and measured at day 14 post infection by biochemical analysis relative to control. Type of series: organism-based. The note with it: in vivo.

The nature of series [4]: Toxicity in BALB/c mouse infected with Trypanosoma cruzi MHOM/Pe/2011/Arequipa;DTU 5 bloodstream trypomastigote assessed as change in serum urea level in chronic phase at 20 mg/kg/day, po administered for 5 consecutive days starting from day 70 post infection measured on day 100 post infection relative to control. The class given is organism-based. The note with it: in vivo.

In series [5] the test system is Trypanosoma cruzi. Description: Inhibition of Trypanosoma cruzi MHOM/Pe/2011/Arequipa;DTU 5 epimastigote Fe-SOD at 25 uM. The essentials:
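Fe-SOD excreted by exponentially growing T. cruzi Arequipa epimastigotes cultured in supplemented MTL at 28 °C. Protein quantified by Bradford. SOD activity measured by the Beyer–Fridovich method. IC50 from inhibition curves by nonlinear regression. Mean of three independent determinations ± standard deviation.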

Series [6] can be described thus: Toxicity in BALB/c mouse infected with Trypanosoma cruzi MHOM/Pe/2011/Arequipa;DTU 5 bloodstream trypomastigote assessed as change in serum creatine kinase muscle to brain ratio level in acute phase at 20 mg/kg/day, po administered for 5 consecutive days starting from day 8 post infection and measured on day 100 post infection by biochemical analysis relative to control. The class given is organism-based. The note with it: in vivo.

In series [7] the test system is Trypanosoma cruzi. Description: Antitrypanosomal activity against Trypanosoma cruzi MHOM/Pe/2011/Arequipa;DTU 5 bloodstream trypomastigote infected in BALB/c mouse assessed as reduction in parasitemia […] at 20 mg/kg/day, po administered for 5 consecutive days starting from day 8 post infection measured every 2 to 3 days starting from day 7 post infection by Neubauer chamber relative to untreated control. Type of series: functional. On the set-up: scale not given: the % may be the effect or the level left. The essentials:
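Female BALB/c mice (three per group) were infected i.p. with 5 × 10^5 Arequipa bloodstream trypomastigotes, with parasitemia confirmed on day 7 pi. Oral dosing was 20 mg/kg/day on days 8–12 pi in 5% DMSO/0.5% HPMC; controls received vehicle. Bloodstream trypomastigotes were counted through the acute phase until day 48 pi.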

The nature of series [8]: Toxicity in BALB/c mouse infected with Trypanosoma cruzi MHOM/Pe/2011/Arequipa;DTU 5 bloodstream trypomastigotes assessed as decrease in serum aspartate aminotransferase level in acute phase at 20 mg/kg/day, po administered for 5 consecutive days starting from day 8 post infection and measured at day 14 post infection by biochemical analysis relative to control. Type of series: organism-based. The note with it: in vivo. On the set-up: scale not given: the % may be the effect or the level left.

The nature of series [9]: Toxicity in BALB/c mouse infected with Trypanosoma cruzi MHOM/Pe/2011/Arequipa;DTU 5 bloodstream trypomastigote assessed as change in serum uric acid level in chronic phase at 20 mg/kg/day, po administered for 5 consecutive days starting from day 70 post infection and measured at day 76 post infection relative to control. Type of series: organism-based. The note with it: in vivo.

The test system of series [10] is Trypanosoma cruzi. Nature of the series: Antitrypanosomal activity against Trypanosoma cruzi MHOM/Pe/2011/Arequipa;DTU 5 epimastigote assessed as effect on parasite glycolytic pathway by measuring increase in pyruvate excretion at IC50 after 72 hrs by H NMR method relative to control. The class given is functional. The essentials: as §1
A short description of series [11]: Mutagenecity against Salmonella typhimurium TA97a assessed as number of colonies at 7.4 ug/plate in presence of Sprague-Dawley rat S9 with metabolic activation measured after 48 hrs by Ames test (reference value: 55 +/- 7.1). Type of series: toxicity, subcellular. The note with it: salmonella enterica subsp. enterica serovar typhimurium, s9, 48 h. (In general: The Ames test detects mutagens through reverse mutation in bacteria.)

Series [12] in a line: Mutagenecity against Salmonella typhimurium TA97a assessed as number of colonies at 200 ug/plate in presence of Sprague-Dawley rat S9 with metabolic activation measured after 48 hrs by Ames test (reference value: 55 +/- 7.1). Type of series: toxicity, subcellular. Conditions: salmonella enterica subsp. enterica serovar typhimurium, s9, 48 h.
The nature of series [13]: Mutagenecity against Salmonella typhimurium TA98 assessed as number of colonies at 66.7 ug/plate in absence of Sprague-Dawley rat S9 measured after 48 hrs by Ames test (reference value: 3 +/- 2.6). The class given is toxicity. The note with it: salmonella enterica subsp. enterica serovar typhimurium, s9, 48 h.
Series [14] is described as follows: Mutagenecity against Salmonella typhimurium TA98 assessed as number of colonies at 22.2 ug/plate in presence of Sprague-Dawley rat S9 measured after 48 hrs by Ames test (reference value: 4 +/- 2). Type of series: toxicity, subcellular. The note with it: salmonella enterica subsp. enterica serovar typhimurium, s9, 48 h.
Series [15] in a line: Mutagenecity against Salmonella typhimurium TA98 assessed as number of colonies at 66.7 ug/plate in presence of Sprague-Dawley rat S9 measured after 48 hrs by Ames test (reference value: 4 +/- 2). Type of series: toxicity, subcellular. Conditions: salmonella enterica subsp. enterica serovar typhimurium, s9, 48 h.
Series [16] in a line: Mutagenecity against Salmonella typhimurium TA 100 assessed as number of colonies at 7.4 ug/plate in absence of Sprague-Dawley rat S9 with metabolic activation measured after 48 hrs by Ames test (reference value: 35.7 +/- 0.6). Type of series: toxicity. The note with it: salmonella enterica subsp. enterica serovar typhimurium, s9, 48 h.
The nature of series [17]: Mutagenecity against Salmonella typhimurium TA 100 assessed as number of colonies at 22.2 ug/plate in absence of Sprague-Dawley rat S9 with metabolic activation ug/plate measured after 48 hrs by Ames test (reference value: 35.7 +/- 0.6). The note with it: salmonella enterica subsp. enterica serovar typhimurium, s9, 48 h. Type of series: toxicity.
Series [18] in a line: Mutagenecity against Salmonella typhimurium TA 100 assessed as number of colonies at 66.7 ug/plate in absence of Sprague-Dawley rat S9 with metabolic activation measured after 48 hrs by Ames test (reference value: 35.7 +/- 0.6). Type of series: toxicity. Conditions: salmonella enterica subsp. enterica serovar typhimurium, s9, 48 h.
The nature of series [19]: Mutagenecity against Salmonella typhimurium TA 100 assessed as number of colonies at 200 ug/plate in presence of Sprague-Dawley rat S9 with metabolic activation measured after 48 hrs by Ames test (reference value: 47.3 +/- 5.7). Type of series: toxicity, subcellular. The note with it: salmonella enterica subsp. enterica serovar typhimurium, s9, 48 h.
Series [20] is described as follows: Mutagenecity against Salmonella typhimurium TA 102 assessed as number of colonies at 22.2 ug/plate in absence of Sprague-Dawley rat S9 with metabolic activation measured after 48 hrs by Ames test (reference value: 78.7 +/- 7.8). The class given is toxicity. Conditions: salmonella enterica subsp. enterica serovar typhimurium, s9, 48 h.
Series [21] in a line: Mutagenecity against Salmonella typhimurium TA 102 assessed as number of colonies at 7.4 ug/plate in presence of Sprague-Dawley rat S9 with metabolic activation measured after 48 hrs by Ames test (reference value: 72 +/- 1). The class given is toxicity, subcellular. Conditions: salmonella enterica subsp. enterica serovar typhimurium, s9, 48 h.
A short description of series [22]: Mutagenecity against Salmonella typhimurium TA1535 assessed as number of colonies at 22.2 ug/plate in absence of Sprague-Dawley rat S9 measured after 48 hrs by Ames test (reference value: 13.3 +/- 2.5). Type of series: toxicity. The note with it: salmonella enterica subsp. enterica serovar typhimurium, s9, 48 h.
The nature of series [23]: Mutagenecity against Salmonella typhimurium TA1535 assessed as number of colonies at 22.2 ug/plate in presence of Sprague-Dawley rat S9 measured after 48 hrs by Ames test (reference value: 5 +/- 3.6). Type of series: toxicity, subcellular. Conditions: salmonella enterica subsp. enterica serovar typhimurium, s9, 48 h.

Each structure is given as a SMILES string. Activity calls are given as the source filed them. No cut-off for these calls is given here.

In the case of `O=C(CCN1CCN(c2ccc(C(F)(F)F)cc2)CC1)c1ccc(O)cc1`, the Activity in series [1] is given as 80%; in [3], above 10%; in series [4] it was above 10%. The viability at 0.5 mg/ml in [2] was 155%. Moreover, the inhibition entry in [5] is “Active”.

On to `O=C(Cn1ccnc1[N+](=O)[O-])NCc1ccccc1` [BENZNIDAZOLE], for which the Activity in series [6] is listed as above 10%.

`O=C(CCN1CCN(c2ccc(Cl)cc2)CC1)c1ccc(O)cc1`: the Activity in [7] is on record as 70%; in series [8] it was “<= 10%”; in series [9] it was above 10%; in series [10], 36%; in [11] it was 44.3; in series [12], 41. For the same molecule, the Activity worked out at 4 in [13]; 4 in series [14]; 6.3 in [15]; 32.3 in series [16]; 34.3 in series [17]; 38 in series [18]. The Activity came out at 42.3 in series [19]; 69.7 in [20]; 75 in series [21]; 4 in series [22]; 3 in series [23].
